Reference: ChEMBL document CHEMBL4811303, “Synthesis and evaluation of trypanocidal activity of derivatives of naturally occurring 2,5-diphenyloxazoles” (Bioorg Med Chem, 2021)
pIC50: −log10 of the molar value.

Key:
[1] = test system: Trypanosoma brucei brucei; assay: Trypanocidal activity against Trypanosoma brucei brucei assessed as reduction in intracellular ATP production incubated for 72 hrs by CellTiter-Glo luminescent cell viability assay; format: functional, organism-based
Summary of the method: (§1)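 Bloodstream trypanosomes in 96-well culture were exposed to compound in 5-fold serial dilutions from 25 µg/mL to 1.6 ng/mL for 72 h. Seeding and temperature: T. b. brucei, T. b. gambiense and T. b. rhodesiense at 5×10^3 cells/mL and 37 °C; T. evansi at 1×10^4 cells/mL and 37 °C; T. congolense at 2×10^5 cells/mL and 33 °C. Viability was read as intracellular ATP by CellTiter-Glo luminescence. Three replicates; IC50 calculated.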

Trypanosoma evansi = assay: Trypanocidal activity against Trypanosoma evansi assessed as reduction in intracellular ATP production incubated for 72 hrs by CellTiter-Glo luminescent cell viability assay; format: functional, organism-based; summary of the method: as §1
[2] = test system: Trypanosoma brucei rhodesiense; assay: Trypanocidal activity against Trypanosoma brucei rhodesiense assessed as reduction in intracellular ATP production incubated for 72 hrs by CellTiter-Glo luminescent cell viability assay; format: functional, organism-based; summary of the method: as §1
[3] = Selectivity index, ratio of IC50 for cytotoxicity against bovine MDBK cells to IC50 for Trypanocidal activity against Trypanosoma congolense
Trypanosoma congolense = assay: Trypanocidal activity against Trypanosoma congolense assessed as reduction in intracellular ATP production incubated for 72 hrs by CellTiter-Glo luminescent cell viability assay; format: functional, organism-based; summary of the method: as §1
[4] = Selectivity index, ratio of IC50 for cytotoxicity against bovine MDBK cells to IC50 for Trypanocidal activity against Trypanosoma brucei gambiense; settings: cattle
[5] = Selectivity index, ratio of IC50 for cytotoxicity against bovine MDBK cells to IC50 for Trypanocidal activity against Trypanosoma evansi
[6] = Selectivity index, ratio of IC50 for cytotoxicity against bovine MDBK cells to IC50 for Trypanocidal activity against Trypanosoma brucei rhodesiense
[7] = test system: Trypanosoma brucei gambiense; assay: Trypanocidal activity against Trypanosoma brucei gambiense assessed as reduction in intracellular ATP production incubated for 72 hrs by CellTiter-Glo luminescent cell viability assay; format: functional, organism-based; summary of the method: as §1
MDBK cells (Bos taurus) = assay: Cytotoxicity against bovine MDBK cells assessed as reduction in cell viability incubated for 72 hrs by CCK8 assay
[8] = Selectivity index, ratio of IC50 for cytotoxicity against bovine MDBK cells to IC50 for Trypanocidal activity against Trypanosoma brucei brucei; settings: cattle

Compound	pIC50 [1]	pIC50 (Trypanosoma evansi)	pIC50 [2]	selectivity ratio [3]	pIC50 (Trypanosoma congolense)	selectivity ratio [4]	selectivity ratio [5]	selectivity ratio [6]	pIC50 [7]	pIC50 (MDBK cells (Bos taurus))	selectivity ratio [8]
COc1ccccc1-c1cnc(-c2c(OC)cccc2OC)o1	4.71	4.66	4.74	7.1	5.28	1.5	1.7	2	4.61	4.42	1.9
CC(=O)Oc1ccc(OC(C)=O)c(-c2cnc(-c3cc(OC(C)=O)ccc3OC(C)=O)o2)c1	4.45	4.35	4.32	1.8	4.77	0.6	0.67	0.63	4.30	4.52	0.85
COCOc1ccccc1-c1cnc(-c2cccc(OC)c2OC)o1	4.67	4.59	4.58	21	5.41	4.2	3.2	3.1	4.71	4.09	3.8
COc1ccccc1-c1coc(-c2cccc(OC)c2OC)n1	4.42	4.42	4.50	> 34	5.03	> 8.3	> 8.5	> 10	4.41	< 3.49	> 8.4
COc1ccc(OC)c(-c2cnc(-c3ccccc3OC)o2)c1	< 4.10	< 4.10	< 4.10	> 75	5.37	> 14	–	–	4.65	< 3.49	–
Cc1ccc(C(=O)Nc2ccc(S(=O)(=O)O)c3cc(S(=O)(=O)O)cc(S(=O)(=O)O)c23)cc1NC(=O)c1cccc(NC(=O)Nc2cccc(C(=O)Nc3cc(C(=O)Nc4ccc(S(=O)(=O)O)c5cc(S(=O)(=O)O)cc(S(=O)(=O)O)c45)ccc3C)c2)c1 [SURAMIN]	7.18	6.42	7.12	–	5.14	–	–	–	7.19	–	–
COc1cccc(-c2ncc(-c3ccccc3O)o2)c1OC	< 4.08	< 4.08	< 4.08	–	< 4.08	–	–	–	< 4.08	< 3.47	–
CCOc1ccccc1-c1cnc(-c2cccc(OC)c2OC)o1	< 4.11	< 4.11	< 4.11	> 69	5.36	–	–	–	< 4.11	< 3.51	–
CC1CS(=O)(=O)CCN1/N=C/c1ccc([N+](=O)[O-])o1 (stereo not given) [NIFURTIMOX]	5.33	5.59	5.36	–	5.96	–	–	–	–	–	–
COc1ccc(OC)c(-c2cnc(-c3cccc(OC)c3OC)o2)c1	< 4.14	< 4.14	< 4.14	> 188	5.80	–	–	–	< 4.14	< 3.53	–
COc1cccc(-c2ncc(-c3ccccc3NC(C)=O)o2)c1OC	< 4.13	< 4.13	< 4.13	> 7.8	4.42	–	–	–	< 4.13	< 3.53	–
COc1ccc(OC)c(-c2ncc(-c3ccccc3OC)o2)c1	< 4.10	< 4.10	< 4.10	–	< 4.10	–	–	–	< 4.10	< 3.49	–
COc1ccc(OC)c(-c2cnc(-c3ccccc3)o2)c1	< 4.05	< 4.05	< 4.05	> 23	4.81	–	–	–	< 4.05	< 3.45	–
COc1ccc(OC)c(-c2cnc(-c3cc(OC)ccc3OC)o2)c1	< 4.14	< 4.14	< 4.14	> 100	5.54	–	–	–	< 4.14	< 3.53	–
COc1ccccc1-c1cnc(-c2cccc(OC)c2OC)o1	< 4.10	< 4.10	< 4.10	> 414	6.11	–	–	–	< 4.10	< 3.49	–
